Values after ≈ are worked out from the molar mass of the structure shown. Active and inactive are the calls of the source. No cut-off for these calls is given here.
Each compound was assayed on RAW264.7 (assay: Inhibition of LPS-induced nitric oxide production in mouse RAW264.7 cells preincubated for 30 mins followed by LPS-stimulation and measured after 24 hrs by Griess assay). Details: not given.
Assay type: functional, cell-based
How it was run: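 RAW264.7 macrophages seeded at 50 000 cells/well and grown 24 h, then exposed to compound for 30 min at 37 °C before LPS (100 ng/mL) co-incubation for 24 h. Nitrite in supernatant measured by Griess reagent (10 min mixing), absorbance 540 nm. Compounds from 10 mM DMSO stocks; final DMSO ≤0.1%. Dexamethasone positive control. Triplicate runs; IC50 calculated.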

Row | Compound | inhibition
1 | C=C1[C@]2(CCC(=O)OC2(C)C)C[C@@H](OC(=O)/C(C)=C\C)[C@]2(C)[C@]34C(=O)O[C@H](C)[C@]35O[C@]12[C@H](OC(C)=O)[C@@](C)(OC5=O)C4=O | inactive
2 | C=C1[C@@]23C(=O)O[C@H](C)[C@@]2(O)C(=O)O[C@]1(C)[C@@H](O)C1=C(C)[C@]2(CCC(=O)OC2(C)C)CC[C@@]13C | inactive

The compounds below were run on Helicoverpa armigera (assay: Insecticidal activity against Helicoverpa armigera hubner measured every other day for 8 days starting from 2 days post dosing). Details: not given.
Assay type: functional, organism-based
How it was run: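 Neonate H. armigera larvae fed artificial diet dosed with serial dilutions of compound (1 mg/mL in DMSO) at 200, 100, 50, 25 and 12.5 μL/well in six-well plates; three groups of three larvae, 3 replicates per treatment. Held at 25 ± 1 °C, 80% relative humidity. Dead larvae counted on days 2, 4, 6, 8. DMSO negative, azadirachtin positive, plain diet blank controls.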

Row | Compound | IC50 [µg/mL]
3 | C=C1[C@]2(CCC(=O)OC2(C)C)C[C@@H](OC(=O)/C(C)=C\C)[C@]2(C)[C@]34C(=O)O[C@H](C)[C@]35O[C@]12[C@H](OC(C)=O)[C@@](C)(OC5=O)C4=O | 200 (≈ 333 µM)
4 | C=C1[C@@]23C(=O)O[C@H](C)[C@@]2(O)C(=O)O[C@]1(C)[C@@H](O)C1=C(C)[C@]2(CCC(=O)OC2(C)C)CC[C@@]13C | 100 (≈ 217 µM)

Each compound was assayed on Caenorhabditis elegans (assay: Insecticidal activity against Caenorhabditis elegans measured at 12 […]). Details: not given.
Assay type: functional, organism-based
How it was run: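 L1 C. elegans (30−40 worms/well) in S medium with E. coli OP50 and chloramphenicol, exposed to compound at 40, 20, 10, 5, 1 and 0 μg/mL diluted in filter-sterilized M-9; 3 replicates per treatment. Plates sealed, kept at 24 °C for 60 h in the dark; dead larvae counted at 12, 24, 36, 48, 60. M-9 negative control, levamisole 1 mg/mL positive control.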

Row | Compound | EC50 [µg/mL]
5 | C=C1[C@]2(CCC(=O)OC2(C)C)C[C@@H](OC(=O)/C(C)=C\C)[C@]2(C)[C@]34C(=O)O[C@H](C)[C@]35O[C@]12[C@H](OC(C)=O)[C@@](C)(OC5=O)C4=O | 9.4 (≈ 15.7 µM)
6 | C=C1[C@@]23C(=O)O[C@H](C)[C@@]2(O)C(=O)O[C@]1(C)[C@@H](O)C1=C(C)[C@]2(CCC(=O)OC2(C)C)CC[C@@]13C | 19.5 (≈ 42.3 µM)

These compounds were tested on A549 (assay: Cytotoxicity against human A549 cells measured after 7 days by MTT assay). Details: not given.
Assay type: functional, cell-based

Row | Compound | Activity
7 | C=C1[C@]2(CCC(=O)OC2(C)C)C[C@@H](OC(=O)/C(C)=C\C)[C@]2(C)[C@]34C(=O)O[C@H](C)[C@]35O[C@]12[C@H](OC(C)=O)[C@@](C)(OC5=O)C4=O | inactive
8 | C=C1[C@@]23C(=O)O[C@H](C)[C@@]2(O)C(=O)O[C@]1(C)[C@@H](O)C1=C(C)[C@]2(CCC(=O)OC2(C)C)CC[C@@]13C | inactive

The compounds below were run on HeLa (assay: Cytotoxicity against human HeLa cells measured after 7 days by MTT assay). Details: not given.
Assay type: functional, cell-based

Row | Compound | Activity
9 | C=C1[C@]2(CCC(=O)OC2(C)C)C[C@@H](OC(=O)/C(C)=C\C)[C@]2(C)[C@]34C(=O)O[C@H](C)[C@]35O[C@]12[C@H](OC(C)=O)[C@@](C)(OC5=O)C4=O | inactive
10 | C=C1[C@@]23C(=O)O[C@H](C)[C@@]2(O)C(=O)O[C@]1(C)[C@@H](O)C1=C(C)[C@]2(CCC(=O)OC2(C)C)CC[C@@]13C | inactive

The compounds below were run on HepG2 (assay: Cytotoxicity against human HepG2 cells measured after 7 days by MTT assay). Details: not given.
Assay type: functional, cell-based

Row | Compound | Activity
11 | C=C1[C@]2(CCC(=O)OC2(C)C)C[C@@H](OC(=O)/C(C)=C\C)[C@]2(C)[C@]34C(=O)O[C@H](C)[C@]35O[C@]12[C@H](OC(C)=O)[C@@](C)(OC5=O)C4=O | inactive
12 | C=C1[C@@]23C(=O)O[C@H](C)[C@@]2(O)C(=O)O[C@]1(C)[C@@H](O)C1=C(C)[C@]2(CCC(=O)OC2(C)C)CC[C@@]13C | inactive

The compounds below were run on Escherichia coli (assay: Antibacterial activity against Escherichia coli ATCC 25922 by microplate assay). Details: not given.
Assay type: functional, organism-based

Row | Compound | Activity
13 | C=C1[C@]2(CCC(=O)OC2(C)C)C[C@@H](OC(=O)/C(C)=C\C)[C@]2(C)[C@]34C(=O)O[C@H](C)[C@]35O[C@]12[C@H](OC(C)=O)[C@@](C)(OC5=O)C4=O | inactive
14 | C=C1[C@@]23C(=O)O[C@H](C)[C@@]2(O)C(=O)O[C@]1(C)[C@@H](O)C1=C(C)[C@]2(CCC(=O)OC2(C)C)CC[C@@]13C | inactive

These compounds were tested on Staphylococcus aureus (assay: Antibacterial activity against Staphylococcus aureus ATCC 25923 by microplate assay). Details: not given.
Assay type: functional, organism-based

Row | Compound | Activity
15 | C=C1[C@]2(CCC(=O)OC2(C)C)C[C@@H](OC(=O)/C(C)=C\C)[C@]2(C)[C@]34C(=O)O[C@H](C)[C@]35O[C@]12[C@H](OC(C)=O)[C@@](C)(OC5=O)C4=O | inactive
16 | C=C1[C@@]23C(=O)O[C@H](C)[C@@]2(O)C(=O)O[C@]1(C)[C@@H](O)C1=C(C)[C@]2(CCC(=O)OC2(C)C)CC[C@@]13C | inactive

Each compound was assayed on Staphylococcus aureus (assay: Antibacterial activity against methicillin-resistant Staphylococcus aureus ATCC 33591 by microplate assay). Details: not given.
Assay type: functional, organism-based
How it was run: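 MRSA (ATCC 33591) was one strain in a panel of six pathogenic bacteria: four general and two marine Vibrio. Assayed by the microplate method, with ciprofloxacin as positive control.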

Row | Compound | Activity
17 | C=C1[C@]2(CCC(=O)OC2(C)C)C[C@@H](OC(=O)/C(C)=C\C)[C@]2(C)[C@]34C(=O)O[C@H](C)[C@]35O[C@]12[C@H](OC(C)=O)[C@@](C)(OC5=O)C4=O | inactive
18 | C=C1[C@@]23C(=O)O[C@H](C)[C@@]2(O)C(=O)O[C@]1(C)[C@@H](O)C1=C(C)[C@]2(CCC(=O)OC2(C)C)CC[C@@]13C | inactive

The compounds below were run on Bacillus cereus (assay: Antibacterial activity against Bacillus cereus ATCC 11778 by microplate assay). Details: not given.
Assay type: functional, organism-based

Row | Compound | Activity
19 | C=C1[C@]2(CCC(=O)OC2(C)C)C[C@@H](OC(=O)/C(C)=C\C)[C@]2(C)[C@]34C(=O)O[C@H](C)[C@]35O[C@]12[C@H](OC(C)=O)[C@@](C)(OC5=O)C4=O | inactive
20 | C=C1[C@@]23C(=O)O[C@H](C)[C@@]2(O)C(=O)O[C@]1(C)[C@@H](O)C1=C(C)[C@]2(CCC(=O)OC2(C)C)CC[C@@]13C | inactive

The compounds below were run on Vibrio parahaemolyticus (assay: Antibacterial activity against Vibrio parahaemolyticus ATCC 17802 by microplate assay). Details: not given.
Assay type: functional, organism-based

Row | Compound | Activity
21 | C=C1[C@]2(CCC(=O)OC2(C)C)C[C@@H](OC(=O)/C(C)=C\C)[C@]2(C)[C@]34C(=O)O[C@H](C)[C@]35O[C@]12[C@H](OC(C)=O)[C@@](C)(OC5=O)C4=O | inactive
22 | C=C1[C@@]23C(=O)O[C@H](C)[C@@]2(O)C(=O)O[C@]1(C)[C@@H](O)C1=C(C)[C@]2(CCC(=O)OC2(C)C)CC[C@@]13C | inactive

Each compound was assayed on Vibrio alginolyticus (assay: Antibacterial activity against Vibrio alginolyticus ATCC 17749 by microplate assay). Details: NBRC 15630 = ATCC 17749.
Assay type: functional, organism-based

Row | Compound | Activity
23 | C=C1[C@]2(CCC(=O)OC2(C)C)C[C@@H](OC(=O)/C(C)=C\C)[C@]2(C)[C@]34C(=O)O[C@H](C)[C@]35O[C@]12[C@H](OC(C)=O)[C@@](C)(OC5=O)C4=O | inactive
24 | C=C1[C@@]23C(=O)O[C@H](C)[C@@]2(O)C(=O)O[C@]1(C)[C@@H](O)C1=C(C)[C@]2(CCC(=O)OC2(C)C)CC[C@@]13C | inactive
